ChEMBL document CHEMBL1121519, “Basic antiinflammatory compounds. N,N',N''-Trisubstituted guanidines” (J Med Chem, 1980)

Assays:
[1] = test system: Rattus norvegicus; experiment: Percent inhibition of carrageenan paw edema in rat, administered orally at a dose of one tenth of oral lethal dose in mice; type: functional
How it was run: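 1 h later, 0.1 mL of 1% carrageenan was injected into the right hind-paw plantar tissue. Paw swelling was measured by mercury-displacement plethysmometry 3 h after carrageenan, compared with controls.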

[2] = molecular target: Cyclooxygenase (Bos taurus) (UniProt O62664+O62698); experiment: Inhibition of prostaglandin synthetase in bovine seminal vesicle microsomes using Beckman liquid scintillation counter at 10 e-5 M; settings: Microsome
[3] = Lethal dose in mice determined by Litchfield and Wilcoxon methods after peroral administration.; type: toxicity, organism-based; settings: mouse, in vivo, po
How it was run: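 Median lethal dose found after oral dosing of mice, four mice per dose level, and calculated by the Litchfield–Wilcoxon method.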

| SMILES | Inhibition [1] [%] | inhibition [2] [%] | LD50 [3] [mg/kg] |
| --- | --- | --- | --- |
| Cc1cc(N/C(=N/C(C)(C)C)NCCO)c2ccccc2n1 | 40 | 2.8 | 600 |
| CC(C)(C)/N=C(\Nc1ccccn1)Nc1nccs1 | 83 | 6.9 | > 1000 |
| CCCCC(CC)C/N=C(/Nc1nccs1)Nc1cc(C)nc2ccccc12 (centres undefined) | 28 | 2.1 | > 1000 |
| Cc1cc(N/C(=N/C(C)(C)C)Nc2nc(C)c(C)s2)c2ccccc2n1 | 19 | 64.2 | > 1000 |
| COc1cc(N/C(=N\C(C)(C)C)Nc2nccs2)c2ncccc2c1 | – | 5 | > 1000 |
| Cc1cc(N/C(=N\C(C)CCCC(C)C)Nc2nccs2)c2ccccc2n1 (centres undefined) | 25 | 1.7 | > 1000 |
| CC(C)(C)/N=C(\Nc1ccncc1)Nc1nccs1 | 15 | – | 300 |
| Clc1ccc2c(N/C(=N/C3CCCCC3)Nc3nccs3)ccnc2c1 | 56 | 21.6 | > 1000 |
| CC(C)(C)/N=C(/Nc1nccs1)Nc1cccc2c(O)cccc12 | 22 | – | > 1000 |
| CC(C)(C)/N=C(\Nc1nccs1)Nc1ccnc2ccccc12 | 29 | 23.8 | > 1000 |
| Cc1cc(N/C(=N/C2CCCCCC2)Nc2nccs2)c2ccccc2n1 | 19 | 34.8 | > 1000 |
| Cc1cc(N/C(=N/C2CCCCC2)Nc2nnc(C)s2)c2ccccc2n1 | 56 | 36.2 | > 1000 |
| CC(C)(C)/N=C(/Nc1nccs1)Nc1cccc2cccnc12 | 8 | 4.3 | > 1000 |
| Cc1ccc2nccc(N/C(=N/C3CCCCC3)Nc3nccs3)c2c1 | 12 | 7.2 | > 1000 |
| CC(C)c1cc(N/C(=N/C(C)(C)C)Nc2nccs2)c2ccccc2n1 | 31 | 12.4 | > 1000 |
| Cc1cc(N/C(=N/C(C)(C)C)Nc2ccccc2)c2ccccc2n1 | 34 | 43.9 | 40 |
| CCC(C)(C)/N=C(\Nc1ncccn1)Nc1nccs1 | 20 | 27.5 | > 1000 |
| Cc1nc2ccccc2cc1N/C(=N\C(C)(C)C)Nc1nccs1 | 24 | 2.3 | > 1000 |
| CC(C)(C)/N=C(\Nc1ccc(Cl)cn1)Nc1nccs1 | 31 | 1 | > 1000 |

| SMILES | Inhibition [1] [%] | inhibition [2] [%] | LD50 [3] [mg/kg] |
| --- | --- | --- | --- |
| Cc1cc(N/C(=N\C(C)(C)CC(C)(C)C)Nc2nccs2)c2ccccc2n1 | 25 | 49.3 | > 1000 |
| Cc1cc(N/C(=N/C2CCCCC2)Nc2ncc(C(=O)O)s2)c2ccccc2n1 | 30 | 8.4 | > 1000 |
| CCC(C)(C)/N=C(\Nc1cccnc1)Nc1nccs1 | 82 | 0 | > 1000 |
| Cc1cc(N/C(=N/c2ccccc2C)Nc2nccs2)c2ccccc2n1 | 53 | 14.8 | > 1000 |
| CC(C)(C)/N=C(\Nc1nccs1)Nc1cc(-c2ccccc2)nc2ccccc12 | 40 | < 10 | > 1000 |
| Cc1cc(N/C(=N/C(C)(C)C)Nc2nnc(S)s2)c2ccccc2n1 | 16 | 6 | > 1000 |
| Cc1ccc2cc(N/C(=N\C(C)(C)C)Nc3nccs3)ccc2n1 | 43 | 3.7 | > 1000 |
| CCCc1cc(N/C(=N/C2CCCCC2)Nc2nccs2)c2ccccc2n1 | 54 | 56 | > 1000 |
| Cc1cc(N/C(=N\C(C)(C)C)Nc2nccs2)ccn1 | 13 | 14.9 | 250 |
| Cc1cc(N/C(=N/CC2CCCCC2)Nc2nccs2)c2ccccc2n1 | 50 | 21 | > 1000 |
| CCCc1cc(N/C(=N/C(C)(C)C)Nc2nccs2)c2ccccc2n1 | 51 | 74.1 | 600 |
| Cc1cc(N/C(=N\C(C)C(C)(C)C)Nc2nccs2)c2ccccc2n1 (centres undefined) | 36 | 4 | > 1000 |
| Cc1cc(N/C(=N/C2CCCCC2)Nc2nnc(S)s2)c2ccccc2n1 | 36 | 7 | > 1000 |
| CC(C)(C)/N=C(/Nc1nccs1)Nc1cccc2cnccc12 | 21 | -8.8 | > 1000 |
| Cc1cc(N/C(=N/C2CCCCC2)Nc2ccccn2)c2ccccc2n1 | 23 | 0.4 | > 1000 |
| Cc1cc(NC(=N)NC(C)(C)C)c2ccccc2n1 | 5 | 11.7 | 100 |
| COc1ccc2nccc(N/C(=N/C(C)(C)C)Nc3nccs3)c2c1 | 42 | 12.7 | > 1000 |
| Cc1c(Cl)cccc1N/C(=N\C(C)(C)C)Nc1nccs1 | 17 | 9.5 | > 1000 |
| CC(C)(C)N=C(Nc1nccs1)Nc1nccs1 | 49 | 13.1 | > 1000 |

| SMILES | Inhibition [1] [%] | inhibition [2] [%] | LD50 [3] [mg/kg] |
| --- | --- | --- | --- |
| CC(C)Cc1cc(N/C(=N/C2CCCCC2)Nc2nccs2)c2ccccc2n1 | 40 | 11 | > 1000 |
| CC(C)CC(C)(C)/N=C(\Nc1ccncc1)Nc1nccs1 | 22 | 1.1 | 800 |
| Cc1cc(N/C(=N/C2CCCCC2)Nc2nc(C(=O)O)cs2)c2ccccc2n1 | 9 | 2.9 | > 1000 |
| Cc1cc(N/C(=N/C(C)(C)C)Nc2nc3ccccc3s2)c2ccccc2n1 | 18 | 51.8 | > 1000 |
| CCC(C)/N=C(/Nc1nccs1)Nc1cc(C)nc2ccccc12 (centres undefined) | 57 | 10.5 | 400 |
| CC(C)c1cc(N/C(=N/C2CCCCC2)Nc2nccs2)c2ccccc2n1 | 36 | 0 | > 1000 |
| Cc1cc(N/C(=N/C2CCCCC2)Nc2c(C)noc2C)c2ccccc2n1 | 17 | 19.3 | > 1000 |
| Cc1cc(N/C(=N\C2CCCC2)Nc2nccs2)c2ccccc2n1 | 52 | 58.7 | 600 |
| CC(C)(C)/N=C(\Nc1nccs1)Nc1ccnc2cc(C(F)(F)F)ccc12 | 32 | – | > 1000 |
| CCCCCCCCCCCCCCCCCC/N=C(\Nc1nccs1)Nc1cc(C)nc2ccccc12.Cl | 5 | 7 | > 1000 |
| CC(C)(C)/N=C(\Nc1cnc2ccccc2c1)Nc1nccs1 | 36 | -1 | > 1000 |
| c1ccc(-c2cc(N/C(=N/C3CCCCC3)Nc3nccs3)c3ccccc3n2)cc1 | 5 | 14 | > 1000 |
| Cc1cc(NC(=N)NC2CCCCC2)c2ccccc2n1 | – | – | > 1000 |
| CC(C)(C)/N=C(\Nc1ccc2ccccc2n1)Nc1nccs1 | 32 | – | > 1000 |
| c1ccc2c(N/C(=N/C3CCCCC3)Nc3nccs3)ccnc2c1 | 46 | 21.2 | > 1000 |
| CC(C)Cc1cc(N/C(=N/C(C)(C)C)Nc2nccs2)c2ccccc2n1 | 33 | 20 | 600 |
| CC(C)(C)/N=C(/Nc1nccs1)Nc1cccc2ncccc12 | 21 | 9 | > 1000 |
| Cc1cc(N/C(=N/C(C)(C)C)Nc2cnccn2)c2ccccc2n1 | – | – | > 1000 |
